# Experimental data published in ChEMBL document CHEMBL1121885, “Inhibition of inosinic acid dehydrogenase by 8-substituted purine nucleotides” (J Med Chem, 1981).
# Molecular target: T1, Inosine-5'-monophosphate dehydrogenase (Escherichia coli K-12, UniProt P0ADG7)
# T1 sequence (P0ADG7 whole entry): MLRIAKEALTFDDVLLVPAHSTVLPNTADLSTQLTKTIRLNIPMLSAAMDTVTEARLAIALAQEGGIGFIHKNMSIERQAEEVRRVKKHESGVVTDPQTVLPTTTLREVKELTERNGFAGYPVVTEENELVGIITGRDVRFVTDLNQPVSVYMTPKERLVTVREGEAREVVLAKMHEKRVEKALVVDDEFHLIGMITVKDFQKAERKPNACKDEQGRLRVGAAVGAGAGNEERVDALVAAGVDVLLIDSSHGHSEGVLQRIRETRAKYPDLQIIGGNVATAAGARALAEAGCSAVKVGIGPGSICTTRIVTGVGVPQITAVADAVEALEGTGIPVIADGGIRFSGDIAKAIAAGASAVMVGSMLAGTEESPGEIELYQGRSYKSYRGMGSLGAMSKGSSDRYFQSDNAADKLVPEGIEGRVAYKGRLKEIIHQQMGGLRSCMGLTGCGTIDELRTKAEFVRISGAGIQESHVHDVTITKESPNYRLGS
# Experiment: Inhibition of inosine monophosphate dehydrogenase in Escherichia coli
# In short: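 E. coli B IMP-DH (0-40% ammonium sulfate fraction of frozen paste, redissolved in 0.05 M Tris pH 8.5). Enzyme-started, 25 °C, NADH rise at 360 nm; Ki from weighted fit to linear competitive equation.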
row,SMILES,Ki
1,Nc1ncnc2c1nc(SCc1ccc(C(=O)O)cc1)n2C1O[C@H](COP(=O)(O)O)[C@@H](O)[C@H]1O (some centres not stated),196 µM
2,Nc1ncnc2c1nc(Br)n2[C@@H]1O[C@H](COP(=O)(O)O)[C@@H](O)[C@H]1O,161 µM
3,Nc1ncnc2c1nc(SCc1ccc(Cl)cc1)n2C1O[C@H](COP(=O)(O)O)[C@@H](O)[C@H]1O (some centres not stated),53 µM
4,CC(C)(C)c1ccc(CSc2nc3c(=O)[nH]cnc3n2C2O[C@H](COP(=O)(O)O)[C@@H](O)[C@H]2O)cc1 (some centres not stated),129 µM
5,Nc1ncnc2c1nc(NCc1ccccc1)n2C1O[C@H](COP(=O)(O)O)[C@@H](O)[C@H]1O (some centres not stated),275 µM
6,O=c1[nH]cnc2c1nc(SCc1ccc(Cl)cc1)n2C1O[C@H](COP(=O)(O)O)[C@@H](O)[C@H]1O (some centres not stated),29 µM
7,O=P(O)(O)OC[C@H]1OC(n2c(Sc3ccccc3)nc3c(O)ncnc32)[C@H](O)[C@@H]1O (some centres not stated),68 µM
8,Nc1ncnc2c1nc(Sc1ccc(Cl)cc1)n2C1O[C@H](COP(=O)(O)O)[C@@H](O)[C@H]1O (some centres not stated),70 µM
9,Nc1ncnc2c1nc(SCc1cc([N+](=O)[O-])cc([N+](=O)[O-])c1)n2C1O[C@H](COP(=O)(O)O)[C@@H](O)[C@H]1O (some centres not stated),21 µM
10,N#Cc1ccc(CSc2nc3c(O)ncnc3n2C2O[C@H](COP(=O)(O)O)[C@@H](O)[C@H]2O)cc1 (some centres not stated),19 µM
11,COc1ccc(CSc2nc3c(=O)[nH]cnc3n2C2O[C@H](COP(=O)(O)O)[C@@H](O)[C@H]2O)cc1 (some centres not stated),41 µM
12,Nc1ncnc2c1nc(Sc1ccccc1)n2C1O[C@H](COP(=O)(O)O)[C@@H](O)[C@H]1O (some centres not stated),137 µM
13,O=[N+]([O-])c1ccc(CSc2nc3c(O)ncnc3n2C2O[C@H](COP(=O)(O)O)[C@@H](O)[C@H]2O)cc1 (some centres not stated),26 µM
14,COc1ccc(CSc2nc3c(N)ncnc3n2C2O[C@H](COP(=O)(O)O)[C@@H](O)[C@H]2O)cc1 (some centres not stated),84 µM
15,Nc1ncnc2c1nc(SCc1ccc(F)cc1)n2C1O[C@H](COP(=O)(O)O)[C@@H](O)[C@H]1O (some centres not stated),74 µM
16,O=c1[nH]cnc2c1nc(Sc1cccc(C(F)(F)F)c1)n2C1O[C@H](COP(=O)(O)O)[C@@H](O)[C@H]1O (some centres not stated),105 µM

row,SMILES,Ki
1,O=P(O)(O)OC[C@H]1OC(n2c(NCc3ccccc3)nc3c(O)ncnc32)[C@H](O)[C@@H]1O (some centres not stated),236 µM
2,CCCCCSc1nc2c(N)ncnc2n1C1O[C@H](COP(=O)(O)O)[C@@H](O)[C@H]1O (some centres not stated),84 µM
3,Nc1ncnc2c1nc(SCc1ccc([N+](=O)[O-])cc1)n2C1O[C@H](COP(=O)(O)O)[C@@H](O)[C@H]1O (some centres not stated),52 µM
4,O=[N+]([O-])c1ccc(CCSc2nc3c(O)ncnc3n2C2O[C@H](COP(=O)(O)O)[C@@H](O)[C@H]2O)cc1 (some centres not stated),54 µM
5,Nc1ncnc2c1nc(SCCc1ccc([N+](=O)[O-])cc1)n2C1O[C@H](COP(=O)(O)O)[C@@H](O)[C@H]1O (some centres not stated),68 µM
6,Nc1ncnc2c1nc(SCCCc1ccccc1)n2C1O[C@H](COP(=O)(O)O)[C@@H](O)[C@H]1O (some centres not stated),64 µM
7,Nc1ncnc2c1nc(SCc1ccc([N+](=O)[O-])cc1Cl)n2C1O[C@H](COP(=O)(O)O)[C@@H](O)[C@H]1O (some centres not stated),17 µM
8,O=c1[nH]cnc2c1nc(SCc1ccccc1)n2C1O[C@H](COP(=O)(O)O)[C@@H](O)[C@H]1O (some centres not stated),46 µM
9,Nc1ncnc2c1nc(SCc1cccc([N+](=O)[O-])c1)n2C1O[C@H](COP(=O)(O)O)[C@@H](O)[C@H]1O (some centres not stated),47 µM
10,CC(C)(C)c1ccc(CSc2nc3c(N)ncnc3n2C2O[C@H](COP(=O)(O)O)[C@@H](O)[C@H]2O)cc1 (some centres not stated),130 µM
11,O=c1[nH]cnc2c1nc(Br)n2C1O[C@H](COP(=O)(O)O)[C@@H](O)[C@H]1O (some centres not stated),271 µM
12,Nc1ncnc2c1nc(S)n2C1O[C@H](COP(=O)(O)O)[C@@H](O)[C@H]1O (some centres not stated),98 µM
13,Nc1ncnc2c1nc(SCCc1ccccc1)n2C1O[C@H](COP(=O)(O)O)[C@@H](O)[C@H]1O (some centres not stated),91 µM
14,Nc1ncnc2c1nc(SCc1ccccc1)n2C1O[C@H](COP(=O)(O)O)[C@@H](O)[C@H]1O (some centres not stated),124 µM
15,N#Cc1ccc(CSc2nc3c(N)ncnc3n2C2O[C@H](COP(=O)(O)O)[C@@H](O)[C@H]2O)cc1 (some centres not stated),58 µM
16,Nc1ncnc2c1ncn2[C@@H]1O[C@H](COP(=O)(O)O)[C@@H](O)[C@H]1O [ADENOSINE PHOSPHATE],450 µM
